{"source": "PubChem BioAssay AID504382", "about": "(The Scripps Research Institute Molecular Screening Center, 2011)", "note": "Out of some 2,500 compounds screened, about 460 (18%) were called active. The list is a sample of the results. Unmarked numbers belong to inactive results.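 The calls were made as follows: active = mean activation above a cutoff of low control average plus 3 SD from the earlier screen (cut at about 12% in these data); inactive = the rest.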"}
{"experiment": "IANBD-channel fluorescence artefacts in buffer – biochemical, artefact control for cardiac RTF calcium sensitizer project, confirmation (AID 504382)", "details": "IANBD fluorescence interference counterscreen, EC20 Ca2+, at 7.2 µM, stronger effect = higher value, scaled: EC20 calcium 0, EC100 calcium 100", "method_in_brief": "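Technique: fluorescence, 480/540 nm / Medium: MOPS-based buffer with KCl, MgCl2, EGTA, NTA, DTT, pH 7.2 / Probe or stimulus: calcium at EC20 level, 0.472 mM final / Repeats: triplicate wells per compound / Times: 15 min compound exposure at 25 °C / Measure: compound fluorescence interference relative to control well signal range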"}
{"smiles": "C[n+]1ccc(/C=C/c2c[nH]c3ccc(F)cc23)cc1", "fluorescence artifact activation": "0.16%"}
{"smiles": "CCc1cccc2cc3c(N)c(C(=O)Nc4ccc(S(=O)(=O)N5CCCC5)cc4)sc3nc12", "fluorescence artifact activation": "6.55%"}
{"smiles": "COc1ccc(C2C(C(=O)c3cccs3)=C(O)C(=O)N2c2nnc(C)s2)cc1OC", "note": "(stereo unspecified)", "fluorescence artifact activation": "0.77%"}
{"smiles": "COc1ccc(OC)c2[nH]c(=O)c(CCNS(=O)(=O)c3ccc(Cl)cc3)cc12", "fluorescence artifact activation": "-0.04%"}
{"smiles": "CN(C)c1ccc(/C=C(\\C#N)C(=O)c2ccccc2)cc1", "fluorescence artifact activation": "0.22%"}
{"smiles": "O=c1[nH]c2ccccc2nc1/C=C/c1ccc(F)cc1", "fluorescence artifact activation": "0.04%"}
{"smiles": "Cc1ccc([N+](=O)[O-])c(OCCCN2C(=O)NC(C)(C)C2=O)c1", "fluorescence artifact activation": "0.02%"}
{"smiles": "Cc1cccc(CSc2ccc(-c3ccco3)nn2)c1", "fluorescence artifact activation": "0.5%"}
{"smiles": "Cc1cc(=O)oc(C)c1C(=O)Nc1ccc2ncccc2c1", "fluorescence artifact activation": "0.24%"}
{"smiles": "CN1C(=O)/C(=C\\c2ccc(N(C)C)cc2)OC1=S", "fluorescence artifact activation": "57.7% (active)"}
{"smiles": "COc1ccc(/C=C2\\SC(=S)N(CCCC(=O)Nc3ccccc3C(=O)O)C2=O)cc1OC", "fluorescence artifact activation": "5.03%"}
{"smiles": "COc1ccc(C2C(C#N)=C(N)N(c3cccnc3)C3=C2C(=O)CCC3)cc1Cn1cc([N+](=O)[O-])cn1", "note": "(stereo unspecified)", "fluorescence artifact activation": "4.77%"}
{"smiles": "O=C(NCc1ccc(OC(F)(F)F)cc1)c1cccc2c1C(=O)c1ccc(N3CCCCC3)cc1S2(=O)=O", "fluorescence artifact activation": "0.89%"}
{"smiles": "O=C(CNC(=O)C12CC3CC(CC(C3)C1)C2)OCC(=O)N1CCCCC1", "fluorescence artifact activation": "0.38%"}
{"smiles": "O=S(=O)(/C=C/c1ccccc1)N1CCc2ccccc2C1", "fluorescence artifact activation": "0.07%"}
{"smiles": "Cc1ccccc1NC(=O)c1nnn(-c2ccc3c(c2)OCCO3)c1N", "fluorescence artifact activation": "0.09%"}
{"smiles": "COc1ccc(CN2CCC(=O)N([C@H](CO)c3ccccc3)CC2)cc1", "fluorescence artifact activation": "6.01%"}
{"smiles": "Cc1cc(C)c(NC(=S)N(C)C)c(C)c1", "fluorescence artifact activation": "31.3% (active)"}
{"smiles": "O=c1oc2c(O)cccc2cc1-c1nc2ccccc2[nH]1", "fluorescence artifact activation": "0.04%"}
{"smiles": "O=C(NCCOc1ccccc1Cl)C(=O)Nc1ccccc1", "fluorescence artifact activation": "0.07%"}
{"smiles": "CC1=NN(C(=O)c2ccc(Cn3ccc([N+](=O)[O-])n3)cc2)C(O)(C(F)(F)F)C1", "note": "(stereo unspecified)", "fluorescence artifact activation": "5.1%"}
{"smiles": "CCOC(=O)/C(=C/C=C1\\Sc2ccccc2N1CC)C(C)=O", "fluorescence artifact activation": "51.3% (active)"}
{"smiles": "COCCN(CCOC)Cc1c(O)ccc2c1O/C(=C\\c1ccco1)C2=O", "fluorescence artifact activation": "0.11%"}
{"smiles": "COc1cccc2c1C(=O)c1c(O)c3c(c(O)c1C2=O)CC(O)(C(C)=O)CC3OC1CC(O)C(O)C(C)O1", "note": "(stereo unspecified)", "fluorescence artifact activation": "24.9% (active)"}
{"smiles": "CN(C)C(CNC(=O)CSc1nc2ccccc2c(=O)n1Cc1ccco1)c1ccccc1", "note": "(stereo unspecified)", "fluorescence artifact activation": "-0.06%"}
{"smiles": "COc1ccc(Cn2nnc3ccccc32)cc1", "fluorescence artifact activation": "0.37%"}
